{
  "source": "ChEMBL document CHEMBL3822412",
  "about": "“Exploiting Protein Conformational Change to Optimize Adenosine-Derived Inhibitors of HSP70” (J Med Chem, 2016)",
  "data": [
    {"biological_target": "Heat shock cognate 71 kDa protein (Homo sapiens, UniProt P11142)", "sequence (P11142 whole entry, the tested form may be a part)": "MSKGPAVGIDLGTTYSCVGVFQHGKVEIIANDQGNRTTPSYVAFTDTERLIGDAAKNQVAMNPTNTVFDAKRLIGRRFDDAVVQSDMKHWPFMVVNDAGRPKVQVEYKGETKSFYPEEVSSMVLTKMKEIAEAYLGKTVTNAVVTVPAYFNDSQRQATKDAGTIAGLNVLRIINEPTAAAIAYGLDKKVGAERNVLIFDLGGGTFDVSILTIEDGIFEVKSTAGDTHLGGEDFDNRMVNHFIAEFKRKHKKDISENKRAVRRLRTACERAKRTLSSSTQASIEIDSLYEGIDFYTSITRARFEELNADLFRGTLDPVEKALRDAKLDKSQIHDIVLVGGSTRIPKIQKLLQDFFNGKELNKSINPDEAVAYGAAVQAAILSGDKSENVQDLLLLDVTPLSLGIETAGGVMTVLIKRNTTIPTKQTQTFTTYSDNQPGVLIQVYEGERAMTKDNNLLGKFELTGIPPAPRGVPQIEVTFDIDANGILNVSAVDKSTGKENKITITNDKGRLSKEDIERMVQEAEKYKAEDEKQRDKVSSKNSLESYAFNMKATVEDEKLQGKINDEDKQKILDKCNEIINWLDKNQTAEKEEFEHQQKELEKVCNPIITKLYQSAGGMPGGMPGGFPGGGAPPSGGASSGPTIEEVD", "experiment": "(§1) Binding affinity to human truncated HSC70 NBD (1 to 381 residues) by SPR analysis", "settings": "read-out: Kd", "outline": "(§2)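 Human HSC70-NBD (residues 1-381) amine-coupled to a CM5 chip to ~5000 RU, with 750 µM ADP present during coupling. Running buffer PBS pH 7.4 with 0.05% Tween20 and 5% DMSO. Eight-point dose response over 50–2000, 5–200 or 0.0625–2.5 µM. Flow 30 µL/min, 60 s injection, 120 s dissociation, no regeneration, unmodified reference cell. KD taken from equilibrium binding curves fitted to a 1:1 model. Geometric mean ± SEM, n≥3.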", "units": {"Kd": "µM"}, "values": [
      {"molecule": "Cc1ccc(CNc2nc3c(N)ncnc3n2[C@@H]2O[C@H](CO)[C@@H](O)[C@H]2O)cc1", "Kd": 0.3},
      {"molecule": "Nc1ncnc2c1nc(NCc1ccc(Cl)cc1)n2[C@@H]1O[C@H](CO)[C@@H](O)[C@H]1O", "Kd": 0.28},
      {"molecule": "COc1nc2c(N)ncnc2n1[C@@H]1O[C@H](CO)[C@@H](O)[C@H]1O", "Kd": "> 1000"},
      {"molecule": "Nc1ncnc2c1nc(NCc1ccc(F)cc1)n2[C@@H]1O[C@H](CO)[C@@H](O)[C@H]1O", "Kd": 0.46},
      {"molecule": "CNc1c(C(N)=O)c2c(N)ncnc2n1[C@@H]1O[C@H](CO)[C@@H](O)[C@H]1O", "Kd": 30},
      {"molecule": "N#Cc1c(NCc2ccccc2)n([C@@H]2O[C@H](CO)[C@@H](O)[C@H]2O)c2ncnc(N)c12", "Kd": 2.8},
      {"molecule": "CN(C)c1nc2c(N)ncnc2n1[C@@H]1O[C@H](CO)[C@@H](O)[C@H]1O", "Kd": "> 1000"},
      {"molecule": "CNc1c(C#N)c2c(N)ncnc2n1[C@@H]1O[C@H](CO)[C@@H](O)[C@H]1O", "Kd": 3.3},
      {"molecule": "CNc1nc2c(N)ncnc2n1[C@@H]1O[C@H](C)[C@@H](O)[C@H]1O", "Kd": 27},
      {"molecule": "CNc1nc2c(N)ncnc2n1[C@@H]1O[C@H](CO)[C@@H](O)[C@H]1O", "Kd": 17},
      {"molecule": "Nc1ncnc2c1nc(NCc1ccccc1)n2[C@@H]1O[C@H](CO)[C@@H](O)[C@H]1O", "Kd": 1.4},
      {"molecule": "Nc1ncnc2c1nc(NCc1ccc3ncccc3c1)n2[C@@H]1O[C@H](CO)[C@@H](O)[C@H]1O", "Kd": 0.72},
      {"molecule": "Nc1ncnc2c1nc(N)n2[C@@H]1O[C@H](CO)[C@@H](O)[C@H]1O", "Kd": 7},
      {"molecule": "Nc1ncnc2c1nc(NCc1ccc(Cl)c(Cl)c1)n2[C@@H]1O[C@H](CO)[C@@H](O)[C@H]1O", "Kd": 3.5},
      {"molecule": "C[C@H]1O[C@@H](n2cnc3c(N)ncnc32)[C@H](O)[C@@H]1O", "note": "[5'-Deoxyadenosine]", "Kd": 130},
      {"molecule": "Nc1ncnc2c1ncn2[C@@H]1O[C@H](COP(=O)(O)OP(=O)(O)O)[C@@H](O)[C@H]1O", "note": "[ADENOSINE DIPHOSPHATE]", "Kd": 0.32},
      {"molecule": "Nc1ncnc2c1ncn2[C@@H]1O[C@H](CO)[C@@H](O)[C@H]1O", "note": "[ADENOSINE]", "Kd": 110}
    ]},
    {"biological_target": "Heat shock cognate 71 kDa protein (Homo sapiens, UniProt P11142)", "experiment": "as §1", "settings": "read-out: pKd (converted)", "outline": "as §2", "units": {"Kd": "µM"}, "values": [
      {"molecule": "NC(=O)c1cn([C@@H]2O[C@H](CO)[C@@H](O)[C@H]2O)c2ncnc(N)c12", "note": "[SANGIVAMYCIN]", "Kd": 3.24},
      {"molecule": "N#Cc1cn([C@@H]2O[C@H](CO)[C@@H](O)[C@H]2O)c2ncnc(N)c12", "note": "[TOYOCAMYCIN]", "Kd": 91.2},
      {"molecule": "Nc1ncnc2c1ccn2[C@@H]1O[C@H](CO)[C@@H](O)[C@H]1O", "note": "[TUBERCIDIN]", "Kd": 28.2}
    ]}
  ]
}
